Like-named read-outs stand apart in the source and are kept apart here. One block for each compound: values may come before it.
Assays:
[1] = target: recombinant human DDAH1 (rhDDAH1) (Homo sapiens, UniProt O94760); assay: Colorimetric microplate DDAH activity assay; type: biochemical
[2] = system: human microvascular endothelial cells; assay: Intracellular ADMA in human endothelial cells; type: cell-based; details: 20 μM, 24 hours
Procedure, shortened: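 HMEC-1 microvascular endothelial cells in serum-free DMEM got test compound (20 μM final), a known DDAH1 inhibitor as control, or DMSO vehicle for 3 h. Medium was then switched to DMEM with 10% FBS, 4mM HEPES and penicillin/streptomycin (pH 7.6), 37°C/5% CO2, until 24 h. Cells were washed and lysed; protein measured by Coomassie; intracellular ADMA by ELISA. Duplicate experiments; unpaired t-test versus vehicle.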

[3] = target: T1, rhDDAH1 (Homo sapiens, UniProt O94760); assay: Reversibility study by inhibitor dilution; type: biochemical; details: DDAH 30 μM pre-incubated with inhibitor, serially diluted
T1 sequence (O94760 whole entry): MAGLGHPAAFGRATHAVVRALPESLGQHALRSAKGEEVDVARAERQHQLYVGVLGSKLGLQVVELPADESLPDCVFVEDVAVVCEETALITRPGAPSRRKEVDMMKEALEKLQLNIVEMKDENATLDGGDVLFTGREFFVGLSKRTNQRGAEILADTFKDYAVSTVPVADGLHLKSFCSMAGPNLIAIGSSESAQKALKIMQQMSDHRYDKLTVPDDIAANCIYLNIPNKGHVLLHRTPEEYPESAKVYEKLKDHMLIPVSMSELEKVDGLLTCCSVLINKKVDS
Procedure, shortened: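 DDAH (30 μM, 100-fold above the enzymatic assay concentration) was pre-incubated with test compound at three concentrations, then diluted. Recovery of enzymatic activity was read by fluorometric DDAH assay, with a known DDAH1 inhibitor as control.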

[4] = system: human saphenous vein segments; assay: NOx release from human saphenous vein segments; details: 24 hours; in the presence or absence of A23187 (0.5 μM); omeprazole 3–100 μM, L-257 100 μM
Procedure, shortened: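 Saphenous vein segments harvested during CABG surgery were rinsed in lactated Ringer's solution, cut into 0.5 cm pieces and held in endothelial cell medium. They were kept basal or stimulated with A23187 (0.5 μM) for 24 hours with test compound, a reference DDAH1 inhibitor or vehicle. Griess reaction measured total nitrite (NOx) in the conditioned medium. Duplicate experiments, mean ± SEM, one-way ANOVA with Bonferroni post-test versus vehicle.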

[5] = single oral dose of 30 mg, cited from earlier work
[6] = target: DDAH (Homo sapiens, UniProt O94760); assay: High throughput screen for DDAH inhibitors; type: biochemical; details: primary hits of the screen of about 130,000 small molecules
Chain of DDAH (O94760 whole entry): as above
Procedure, shortened: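 Purified recombinant human DDAH1 was used in a DDAH activity assay to screen a library of about 130,000 small molecules. Activity was monitored by colorimetric and fluorometric assays. Hits were compounds inhibiting DDAH by more than 30%. Primary hits were then validated with orthogonal colorimetric and fluorimetric activity assays.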

[7] = Serum ADMA levels in mice in vivo; parameters: species or system mouse; details: C57BL/6J mice; 30 mg/kg/day subcutaneous; 5-week study period
[8] = system: HMVECs; assay: Western blot of eNOS and phospho-eNOS in HMVECs; type: cell-based, human; details: HMVEC lysate, normalized to β-actin
Procedure, shortened: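 Endothelial cell lysates (20 μg) from cells exposed to test compound or vehicle were analysed by Western blot for total eNOS and phospho-eNOS. VEGF (50 ng/mL) served as positive control for eNOS phosphorylation. Bands were normalized to β-actin.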

[9] = target: T1, rhDDAH1; assay: Surface plasmon resonance enzyme-drug binding study; details: 12.5–100 μM; rhDDAH1 amine coupled to CM5 chip; pH 6.5
Procedure, shortened: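 rhDDAH1 was purified with HEPES elution (10mM HEPES in PBS) to avoid competing amines, then amine-coupled to a CM5 chip. Test compound from a DMSO stock, or DMSO vehicle, was diluted in 100mM Na2HPO4, pH 6.5. It was passed over the chip at 4 concentrations (serial dilution, 12.5–100 μM). Binding was followed in real time as sensorgram peaks, in duplicate experiments.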

[10] = system: primary human microvascular endothelial cells (HMVECs); assay: Intracellular NOx in endothelial cells; type: cell-based; details: 24 hours; lysates, normalized to total protein
Procedure, shortened: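 Primary HMVECs were exposed to vehicle or various concentrations of test compound for 24 h, with a selective DDAH1 inhibitor as control. Total nitrite (NOx) in cell lysates was measured by Griess reaction and normalized to total protein. Values come from duplicate experiments.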

[11] = system: HMVECs; assay: Western blot of DDAH1 and DDAH2 expression in HMVECs; type: cell-based, human; details: 3–100 μM for 24 hours
[12] = system: mouse thoracic aorta; assay: Vascular reactivity of isolated mouse thoracic aorta ex vivo; details: aorta exposed for 24 hours
[13] = IC50, 8 point concentration range 0.78–100 μM, Mean ± SEM, triplicate

Chain of recombinant human DDAH1 (rhDDAH1) (O94760 whole entry): as above

inhibition of DDAH in high throughput screen [6]: more than 30%
Structure (SMILES): Cc1c(OCC(F)(F)F)ccnc1C[S+]([O-])c1nc2ccccc2[nH]1 (stereo not shown) [Lansoprazole, lansoprazole]
Cmax ([5]; read-out: maximum plasma concentration (Cmax)): 2 to 6 µM | time to maximum plasma concentration [5]: ≤ 3 h | increase of intracellular ADMA compared to vehicle control [2]: ~ 30% | increase of serum ADMA compared to vehicle control [7]: about 20%

inhibition of DDAH in high throughput screen [6]: more than 30%
Structure (SMILES): COc1ccnc(C[S+]([O-])c2nc3ccc(OC(F)F)cc3[nH]2)c1OC (stereo not shown) [Pantoprazole, pantoprazole]

IC50 [1]: 61 ± 1.5 µM | inhibition of DDAH in high throughput screen [6]: more than 30%
Structure (SMILES): COc1ccc2[nH]c([S+]([O-])Cc3ncc(C)c(OC)c3C)nc2n1 (stereo not shown) [Tenatoprazole, tenatoprazole]

More lines, now with the values behind:

Structure (SMILES): COc1ccc2nc([S@@+]([O-])Cc3ncc(C)c(OC)c3C)[nH]c2c1 [Esomeprazole, esomeprazole]
IC50 [1, 13]: 52 ± 5 µM | increase of intracellular ADMA compared to vehicle control [2]: ~ 30%

Structure (SMILES): COCCNC(N)=NCCC[C@H](N)C(=O)O [L-257]
effect on intracellular ADMA ([2]; control DDAH inhibitor): increased ADMA | reversibility of inhibition of DDAH enzymatic activity upon dilution [3]: complete reversibility upon dilution | NOx released from isolated human saphenous veins [4]: significantly inhibited

Structure (SMILES): COc1ccc2[nH]c([S+]([O-])Cc3ncc(C)c(OC)c3C)nc2c1 (stereo not shown) [Omeprazole, omeprazole]
expression of total eNOS and active eNOS (phospho-eNOS) [8]: downregulated | binding to DDAH (SPR sensorgram) [9]: direct interaction between the PPI and DDAH | IC50 [1, 13]: 58 ± 5 µM | IC50 ([1]; IC50, IC50 value used to set the concentrations of the reversibility study): ~60 µM | levels of nitrogen oxides (NOx) in cultured endothelial cells [10]: dose-dependently reduced | inhibition of DDAH in high throughput screen [6]: more than 30% | protein expression of DDAH1 and DDAH2 [11]: neither regulated the expression of DDAH1 nor that of DDAH2 | contraction to phenylephrine (PE) [12]: enhanced the contraction to phenylephrine | endothelium independent vasorelaxation to sodium nitroprusside [12]: did not effect | relaxation to acetylcholine (ACh) [12]: blunted the relaxation to acetylcholine | reversibility of inhibition of DDAH enzymatic activity upon dilution [3]: rapid and almost complete reversibility | NOx released from isolated human saphenous veins [4]: significantly inhibited

— paper PMC3838201 (Circulation, 2013)
